These results are taken from ChEMBL document CHEMBL4257575, “Discovery of Novel Flavonoid Dimers To Reverse Multidrug Resistance Protein 1 (MRP1, ABCC1) Mediated Drug Resistance in Cancers Using a High Throughput Platform with "Click Chemistry"” (J Med Chem, 2018).

The data set addresses Multidrug resistance-associated protein 1 (Homo sapiens, UniProt P33527). Kind of data set: Inhibition of MRP1 in human 2008/MRP1 cells assessed as potentiation of doxorubicin-induced cytotoxicity by measuring cell survival at 2 uM after 5 days by MTS assay relative to control. The format is cell-based. To be noted: 120 h. In short, it runs like this: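 2008/MRP1 cells (retroviral human MRP1 transfectant; RPMI 1640, 10% FBS) at 4,000 per well, with 100 nM doxorubicin plus crude, unpurified click products in DMSO: 2 µM in the primary screen, 1 µM in the secondary. Incubated 5 days at 37 °C. MTS/PMS added for 2 h at 37 °C, absorbance read at 490 nm. % survival is relative to wells without DOX or product. Run in triplicate, at least three experiments.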
(In general: Formazan colour is commonly taken as a measure of viable cells.)

Molecules are shown by their SMILES.

Sequence of Multidrug resistance-associated protein 1 (P33527 whole entry): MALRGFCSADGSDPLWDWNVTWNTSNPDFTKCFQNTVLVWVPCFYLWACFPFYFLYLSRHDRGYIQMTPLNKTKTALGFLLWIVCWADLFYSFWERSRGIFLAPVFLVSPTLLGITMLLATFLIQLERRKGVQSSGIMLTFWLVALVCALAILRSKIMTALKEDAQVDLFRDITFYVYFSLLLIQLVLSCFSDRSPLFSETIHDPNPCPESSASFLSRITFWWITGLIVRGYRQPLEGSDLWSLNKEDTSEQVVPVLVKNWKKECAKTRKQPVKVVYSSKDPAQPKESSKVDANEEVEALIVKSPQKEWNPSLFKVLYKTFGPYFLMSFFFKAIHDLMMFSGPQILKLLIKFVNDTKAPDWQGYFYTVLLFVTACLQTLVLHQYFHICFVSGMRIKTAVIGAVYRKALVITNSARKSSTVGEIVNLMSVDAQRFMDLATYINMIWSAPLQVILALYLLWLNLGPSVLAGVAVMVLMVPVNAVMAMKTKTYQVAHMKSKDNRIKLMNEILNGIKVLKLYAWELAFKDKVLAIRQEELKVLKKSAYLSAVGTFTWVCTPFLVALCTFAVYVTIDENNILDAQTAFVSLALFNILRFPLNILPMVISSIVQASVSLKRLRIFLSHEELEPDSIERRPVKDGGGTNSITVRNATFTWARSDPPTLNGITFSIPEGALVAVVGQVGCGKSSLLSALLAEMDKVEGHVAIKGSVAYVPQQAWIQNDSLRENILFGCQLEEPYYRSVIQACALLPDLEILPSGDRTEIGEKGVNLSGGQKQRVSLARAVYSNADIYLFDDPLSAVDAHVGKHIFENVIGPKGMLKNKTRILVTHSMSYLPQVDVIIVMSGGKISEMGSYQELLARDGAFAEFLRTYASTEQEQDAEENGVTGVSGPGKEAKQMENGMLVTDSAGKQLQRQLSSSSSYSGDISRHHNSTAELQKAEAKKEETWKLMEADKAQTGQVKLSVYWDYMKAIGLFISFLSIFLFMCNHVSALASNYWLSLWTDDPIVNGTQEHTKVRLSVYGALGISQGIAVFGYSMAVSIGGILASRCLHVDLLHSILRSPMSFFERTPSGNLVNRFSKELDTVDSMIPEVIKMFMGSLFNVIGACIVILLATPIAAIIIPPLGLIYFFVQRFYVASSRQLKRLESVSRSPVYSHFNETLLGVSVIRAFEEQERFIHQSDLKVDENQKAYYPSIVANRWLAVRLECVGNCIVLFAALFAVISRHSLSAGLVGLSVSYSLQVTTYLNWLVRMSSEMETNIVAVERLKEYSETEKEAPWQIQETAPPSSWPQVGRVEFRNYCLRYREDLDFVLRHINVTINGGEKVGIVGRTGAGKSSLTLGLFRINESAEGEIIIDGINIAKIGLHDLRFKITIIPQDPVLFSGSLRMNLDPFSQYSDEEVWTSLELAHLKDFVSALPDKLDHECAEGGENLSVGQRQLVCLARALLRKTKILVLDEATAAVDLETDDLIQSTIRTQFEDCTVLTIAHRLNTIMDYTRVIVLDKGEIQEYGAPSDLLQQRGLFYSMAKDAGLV

Turning to `Cc1ccc2oc(-c3ccc(OCCOCCOCCn4cc(CN(Cc5cn(CCOCCOCCOc6ccc(-c7cc(=O)c8cc(C)ccc8o7)cc6)nn5)Cc5cn(CCOCCOCCOc6ccc(-c7cc(=O)c8cc(C)ccc8o7)cc6)nn5)nn4)cc3)cc(=O)c2c1`, the Survival is listed as 71%.

In the case of `Cc1ccc(C(=O)/C=C/c2ccc(OCCCCc3cn(CCOCCOc4ccc(-c5oc6ccccc6c(=O)c5OCc5ccccc5)cc4)nn3)cc2)c(O)c1`, the Survival worked out at 66%.

In the case of `O=c1cc(-c2ccc(OCCOCCOCCn3cc(CCCCOc4ccc5c(=O)cc(-c6ccccc6)oc5c4)nn3)cc2)oc2ccccc12`, the Survival is given as 57%.

As for `COc1cccc(COc2c(-c3ccc(OCCOCCn4cc(CCCCOc5ccc(/C=C/C(=O)c6ccc(F)cc6O)cc5)nn4)cc3)oc3ccccc3c2=O)c1`, the Survival came out at 75%.

Turning to `[N-]=[N+]=NCCOCCOc1ccc(-c2cc(=O)c3ccccc3o2)cc1`, the Survival worked out at 78%.

Take `O=c1cc(-c2ccc(OCCCc3cn(CCOCCOCCOc4ccc5c(=O)cc(-c6ccccc6)oc5c4)nn3)cc2)oc2cc(F)ccc12`: the Survival is reported as 52%.

As to `Cc1ccc2oc(-c3ccc(OCCOCCOCCn4cc(CNc5ccccc5)nn4)cc3)cc(=O)c2c1`, the Survival was found to be 86%.

As for `COCOc1cc(OCc2ccccc2)c2c(=O)cc(-c3ccc(OCCCc4cn(CCOc5cccc6c(=O)cc(-c7ccccc7)oc56)nn4)cc3)oc2c1`, the Survival was 81%.

With `O=C(/C=C/c1ccc(OCCCCc2cn(CCOCCOCCOc3ccc4c(=O)cc(-c5ccccc5)oc4c3)nn2)cc1)c1ccc(F)cc1O`, the Survival is 67%.

As to `O=c1cc(-c2ccc(OCCOCCn3cc(CN(Cc4ccccc4)Cc4cn(CCOCCOc5ccc(-c6cc(=O)c7cc(F)ccc7o6)cc5)nn4)nn3)cc2)oc2ccc(F)cc12`, the Survival is given as 70%.

`O=c1cc(-c2ccc(OCCOCCn3cc(-c4ccc(-c5cn(CCOCCOc6ccc(-c7cc(=O)c8ccccc8o7)cc6)nn5)cc4)nn3)cc2)oc2ccccc12`: the Survival came out at 81%.

`O=c1[nH]c(-c2ccc(OCCCc3cn(CCOCCOc4ccc(-c5cc(=O)c6ccccc6o5)cc4)nn3)cc2)nc2ccccc12`: the Survival stood at 58%.

In the case of `O=c1cc(-c2ccc(OCCCc3cn(CCOCCOc4cccc(-c5oc6ccccc6c(=O)c5OCc5ccccc5)c4)nn3)cc2)oc2ccccc12`, the Survival stood at 54%.

Turning to `O=c1cc(-c2ccc(OCCOCCOCCn3cc(CN4CCN(Cc5cn(CCOCCOCCOc6ccc(-c7cc(=O)c8cc(F)ccc8o7)cc6)nn5)CC4)nn3)cc2)oc2ccc(F)cc12`, the Survival is recorded as 85%.

In the case of `O=c1c(OCc2ccccc2)c(-c2cccc(OCCOCCn3cc(CN4CCN(Cc5cn(CCOCCOc6cccc(-c7oc8ccccc8c(=O)c7OCc7ccccc7)c6)nn5)CC4)nn3)c2)oc2ccccc12`, the Survival is 84%.

As for `Cc1ccc2oc(-c3ccc(OCCOCCOCCn4cc(COCCOc5ccc6c(=O)cc(-c7ccccc7)oc6c5)nn4)cc3)cc(=O)c2c1`, the Survival was found to be 54%.

Regarding `Cc1ccc(O)c(C(=O)/C=C/c2ccc(OCCCCc3cn(CCOCCOCCOc4ccc(-c5oc6ccccc6c(=O)c5OCc5ccccc5)cc4)nn3)cc2)c1`, the Survival is listed as 76%.

Regarding `O=c1cc(-c2ccccc2)oc2cc(OCCn3cc(CN(Cc4cn(CCOc5ccc6occ(-c7ccccc7)c(=O)c6c5)nn4)Cc4cn(CCOc5ccc6occ(-c7ccccc7)c(=O)c6c5)nn4)nn3)ccc12`, the Survival stood at 87%.

On to `O=c1cc(-c2ccccc2)oc2cc(OCCn3cc(-c4cccc(-c5cn(CCOc6ccc7occ(-c8ccccc8)c(=O)c7c6)nn5)c4)nn3)ccc12`, for which the Survival is 90%.

`O=C(/C=C/c1ccc(OCCCCc2cn(CCOCCOCCOc3ccc(-c4cc(=O)c5cc(F)ccc5o4)cc3)nn2)cc1)c1ccc(F)cc1O`: the Survival is given as 53%.

Regarding `C#CCCCOc1ccc(-c2nc3ccccc3c(=O)[nH]2)cc1`, the Survival is recorded as 86%.

Consider `COc1cccc(COc2c(-c3ccc(OCCOCCn4cc(CCCCOc5ccc(C=O)cc5)nn4)cc3)oc3ccccc3c2=O)c1`, for which the Survival was 76%.

As to `O=C(/C=C/c1ccc(OCCCCc2cn(CCOCCOCCOc3ccc(-c4cc(=O)c5ccccc5o4)cc3)nn2)cc1)c1ccc(F)cc1O`, the Survival is given as 55%.

For `COc1cccc(COc2c(-c3ccc(OCCOCCn4cc(CN(Cc5ccccc5)Cc5cn(CCOCCOc6ccc(-c7oc8ccccc8c(=O)c7OCc7cccc(OC)c7)cc6)nn5)nn4)cc3)oc3ccccc3c2=O)c1`, the Survival was found to be 80%.

As to `COc1cccc(COc2c(-c3ccc(OCCOCCn4cc(CCCCOc5ccc(/C=C/C(=O)c6ccccc6O)cc5)nn4)cc3)oc3ccccc3c2=O)c1`, the Survival was found to be 74%.

Take `O=c1cc(-c2ccc(OCCCc3cn(CCOCCOCCOc4ccc(-c5cc(=O)c6cc(F)ccc6o5)cc4)nn3)cc2)oc2ccc(F)cc12`: the Survival is given as 76%.

With `O=c1cc(-c2ccccc2)oc2cc(OCCOCCn3cc(CN4CCN(Cc5cn(CCOCCOc6ccc7oc(-c8ccccc8)cc(=O)c7c6)nn5)CC4)nn3)ccc12`, the Survival is 99%.

For `C#CCCCOc1ccc(-c2cc(=O)c3c(OCc4ccccc4)cc(OCOC)cc3o2)cc1`, the Survival is recorded as 67%.

With `O=c1cc(-c2ccccc2)oc2cc(OCCCc3cn(CCOCCOc4ccc(-c5cc(=O)c6cc(F)ccc6o5)cc4)nn3)ccc12`, the Survival is 55%.

Consider `O=c1cc(-c2ccc(OCCCc3cn(CCOc4cccc5c(=O)cc(-c6ccccc6)oc45)nn3)cc2)oc2ccc(F)cc12`, for which the Survival is 89%.

`O=c1cc(-c2ccc(OCCCc3cn(CCOCCOc4ccc(-c5oc6ccccc6c(=O)c5OCc5ccccc5)cc4)nn3)cc2)oc2cc(F)ccc12`: the Survival was 60%.

With `O=C(/C=C/c1ccc(OCCCCc2cn(CCOCCOc3cccc(-c4oc5ccccc5c(=O)c4OCc4ccccc4)c3)nn2)cc1)c1ccc(F)cc1O`, the Survival is reported as 68%.

As to `O=c1c(OCc2ccccc2)c(-c2ccc(OCCOCCOCCn3cc(CN4CCN(Cc5cn(CCOCCOCCOc6ccc(-c7oc8ccccc8c(=O)c7OCc7ccccc7)cc6)nn5)CC4)nn3)cc2)oc2ccccc12`, the Survival was 96%.

With `O=c1[nH]c(-c2ccc(OCCCc3cn(CCOCCOc4ccc(-c5cc(=O)c6cc(F)ccc6o5)cc4)nn3)cc2)nc2ccccc12`, the Survival amounted to 76%.

On to `O=c1cc(-c2ccc(OCCOCCOCCn3cc(-c4ccc(-c5cn(CCOCCOCCOc6ccc(-c7cc(=O)c8ccccc8o7)cc6)nn5)cc4)nn3)cc2)oc2ccccc12`, for which the Survival is 83%.

Regarding `O=Cc1ccc(OCCCCc2cn(CCOc3cccc4c(=O)cc(-c5ccccc5)oc34)nn2)cc1`, the Survival worked out at 83%.

With `Cc1ccc(O)c(C(=O)/C=C/c2ccc(OCCCCc3cn(CCOCCOCCOc4ccc5c(=O)cc(-c6ccccc6)oc5c4)nn3)cc2)c1`, the Survival worked out at 84%.

As to `Cc1ccc(C(=O)/C=C/c2ccc(OCCCCc3cn(CCOCCOc4cccc(-c5oc6ccccc6c(=O)c5OCc5ccccc5)c4)nn3)cc2)c(O)c1`, the Survival worked out at 79%.

For the compound `Cc1ccc2oc(-c3ccc(OCCOCCOCCn4cc(CCCOc5ccc(-c6cc(=O)c7cc(F)ccc7o6)cc5)nn4)cc3)cc(=O)c2c1`, the Survival was found to be 82%.

Consider `COc1cccc(COc2c(-c3ccc(OCCOCCn4cc(CN(C)CCN(C)Cc5cn(CCOCCOc6ccc(-c7oc8ccccc8c(=O)c7OCc7cccc(OC)c7)cc6)nn5)nn4)cc3)oc3ccccc3c2=O)c1`, for which the Survival was 64%.

As to `O=c1cc(-c2ccccc2)oc2cc(OCCOCCn3cc(-c4cccc(-c5cn(CCOCCOc6ccc7oc(-c8ccccc8)cc(=O)c7c6)nn5)c4)nn3)ccc12`, the Survival is 76%.

As for `COc1cccc(COc2c(-c3ccc(OCCCCc4cn(CCOc5cccc6c(=O)cc(-c7ccccc7)oc56)nn4)cc3)oc3ccccc3c2=O)c1`, the Survival is 51%.

Regarding `COc1cccc(COc2c(-c3ccc(OCCCCc4cn(CCOCCOCCOc5ccc6c(=O)cc(-c7ccccc7)oc6c5)nn4)cc3)oc3ccccc3c2=O)c1`, the Survival is on record as 78%.

With `C#Cc1cccc(C#C)c1`, the Survival turned out to be 84%.

For `O=c1cc(-c2ccccc2)oc2cc(OCCCCc3cn(CCOCCOc4cccc(-c5oc6ccccc6c(=O)c5OCc5ccccc5)c4)nn3)ccc12`, the Survival stood at 62%.

In the case of `O=C(/C=C/c1ccc(OCCCCc2cn(CCOCCOc3ccc(-c4cc(=O)c5cc(F)ccc5o4)cc3)nn2)cc1)c1ccccc1O`, the Survival came to 72%.

As to `Cc1ccc(O)c(C(=O)/C=C/c2ccc(OCCCCc3cn(CCOCCOCCOc4ccc(-c5cc(=O)c6ccccc6o5)cc4)nn3)cc2)c1`, the Survival is listed as 70%.

Take `COc1cccc(COc2c(-c3ccc(OCCOCCN=[N+]=[N-])cc3)oc3ccccc3c2=O)c1`: the Survival came out at 57%.

Take `C#CCCCOc1ccc(-c2cc(=O)c3ccccc3o2)cc1`: the Survival was determined as 74%.

Take `O=c1cc(-c2ccc(OCCOCCOCCn3cc(CNc4ccccc4)nn3)cc2)oc2ccc(F)cc12`: the Survival was found to be 90%.

As for `Cc1ccc2oc(-c3ccc(OCCOCCOCCn4cc(CCCOc5ccc6c(=O)cc(-c7ccccc7)oc6c5)nn4)cc3)cc(=O)c2c1`, the Survival was 55%.

As for `Cc1ccc(O)c(C(=O)/C=C/c2ccc(OCCCCc3cn(CCOCCOc4cccc(-c5oc6ccccc6c(=O)c5OCc5ccccc5)c4)nn3)cc2)c1`, the Survival came to 78%.

As to `C#CCN(CC#C)Cc1ccccc1`, the Survival amounted to 81%.

For `COCOc1cc(OCc2ccccc2)c2c(=O)cc(-c3ccc(OCCCc4cn(CCOCCOCCOc5ccc(-c6cc(=O)c7ccccc7o6)cc5)nn4)cc3)oc2c1`, the Survival is 66%.

As to `O=c1cc(-c2ccc(OCCOCCOCCn3cc(-c4cccc(-c5cn(CCOCCOCCOc6ccc(-c7cc(=O)c8ccccc8o7)cc6)nn5)c4)nn3)cc2)oc2ccccc12`, the Survival worked out at 85%.

As to `Cc1ccc2oc(-c3ccc(OCCOCCOCCn4cc(CCCCOc5ccc(C=O)cc5)nn4)cc3)cc(=O)c2c1`, the Survival amounted to 72%.

Take `O=c1cc(-c2ccccc2)oc2cc(OCCn3cc(CN4CCN(Cc5cn(CCOc6ccc7occ(-c8ccccc8)c(=O)c7c6)nn5)CC4)nn3)ccc12`: the Survival is listed as 93%.
